The source of these data is publication PMC11964602 (Bioactive Materials, 2025).

For orientation: viability means a per cent measure of how many cells are alive, often set against a control. The term Kd denotes the constant that tells how readily two partners part at equilibrium. A lower Kd goes with a tighter complex. As usually defined, the stoichiometry N is a count of units in the complex or per binding partner.

Series [1] concerns rat RBCs. Description: Hemolysis assay. The class given is cell-based. The note with it: 62.5–1000 μg/mL, 37 °C, 30 min. The method, boiled down: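 Rat RBCs in glycine-buffered stabilizing saline were exposed to test peptide at 62.5, 125, 250, 500 or 1000 μg/mL for 30 min at 37 °C in a water bath, then centrifuged. Supernatant absorbance was read at 540 nm. RBCs in stabilizing buffer defined 0% hemolysis and 0.1% SDS (final) defined 100%.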

Series [2] has as its system HUVECs. Description: Tube formation assay with H2O2-generated ROS. The note with it: 25 μg/mL, 24 h. In kind it is cell-based, human. The method, boiled down: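 Confluent HUVECs were harvested and seeded at 1 × 10^4 cells per chamber on basement membrane matrix (Geltrex)-coated chamber slides. ROS groups received H2O2 (200 μM solution). Parent and metabolite peptides were each at 25 μg/mL in medium. After 24 h incubation, tubular networks were imaged by bright-field microscopy and tube parameters quantified by image analysis.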

For series [3], the system named is HUVECs. Description: Wound healing assay. The class given is cell-based, human. The settings on record: 25 μg/mL, 8 h, vs control. The method, boiled down:
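A confluent HUVEC monolayer was scratched with a sterile 200 μL pipette tip and debris washed off with PBS. Medium containing peptide at 25 μg/mL was added, and cells migrated 8 h at 37 °C. Bright-field images were taken at 0 and 8 h and wound areas measured by image analysis. Percent closure was computed from initial area minus 8-h area. Three experiments were run, each in triplicate wells.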

Series [4] concerns HUVECs. In words: Cytotoxicity assay. In kind it is cell-based, human. The note with it: HUVECs; 6.25–50 μg/mL; 24 h. Put shortly: (§1)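 Cells seeded at 10,000 per well and grown 24 h. They were then given medium containing 6.25–50 μg/mL peptide, with medium alone as control, for 24 h at 37 °C, 5% CO2. CCK-8 reagent was added and incubated 1 h at 37 °C, and absorbance read at 450 nm. Cytotoxicity was calculated from the OD values.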

The nature of series [5]: Cytotoxicity assay. In kind it is cell-based, human. Put shortly:
as §1

Series [6] in a line: Cytotoxicity assay. In kind it is cell-based, mouse. The method, boiled down: as §1
Series [7] concerns NIH/3T3. In words: Cytotoxicity assay. The note with it: NIH/3T3; 6.25–50 μg/mL; 24 h. In kind it is cell-based, mouse. The method, boiled down: as §1
Series [8] has as its target SARS-CoV-2 main protease (M^pro) (SARS-CoV-2 (Wuhan-Hu-1 isolate)) (UniProt P0DTD1).
Series [9] deals with CPB, porcine carboxypeptidase. The settings on record: cited from earlier work.
The target in series [10] is T1, SARS-CoV-2 main protease (M^pro) (SARS-CoV-2 (Wuhan-Hu-1 isolate), UniProt P0DTD1). In words: cell-based or functional assay.
Series [11] concerns the target T1, SARS-CoV-2 main protease (M^pro). Description: ITC. For orientation: ITC needs no label: the signal is the heat of the interaction.

Where two headings read alike, the source gives them in different places. Where no end group is shown, it is not given here.

On to `CC[C@H](C)[C@H](NC(=O)[C@H](CCC(=O)O)NC(=O)[C@H](C)NC(=O)[C@H](CCSC)NC(=O)[C@H](CC(=O)O)NC(=O)[C@@H]1CCCN1C(=O)[C@H](CCCCN)NC(=O)[C@H](CC(=O)O)NC(=O)[C@H](CO)NC(C)=O)C(=O)N[C@@H](CCC(=O)O)C(=O)N[C@@H](CCCCN)C(=O)N[C@@H](Cc1ccccc1)C(=O)N[C@@H](CC(=O)O)C(=O)N[C@@H](CCCCN)C(=O)N[C@@H](CO)C(=O)N[C@@H](CCCCN)C(=O)N[C@@H](CC(C)C)C(=O)N[C@@H](CCCCN)C(=O)N[C@@H](CCCCN)C(=O)N[C@H](C(=O)N[C@@H](CCC(=O)O)C(=O)N[C@H](C(=O)N[C@@H](CCC(N)=O)C(=O)N[C@@H](CCC(=O)O)C(=O)N[C@@H](CCCCN)C(=O)N[C@@H](CC(N)=O)C(=O)N1CCC[C@H]1C(=O)N[C@@H](CC(C)C)C(=O)N1CCC[C@H]1C(=O)N[C@@H](CO)C(=O)N[C@@H](CCCCN)C(=O)N[C@@H](CCC(=O)O)C(=O)N[C@H](C(=O)N[C@H](C(=O)N[C@@H](CCC(=O)O)C(=O)N[C@@H](CCC(N)=O)C(=O)N[C@@H](CCC(=O)O)C(=O)N[C@@H](CCCCN)C(=O)N[C@@H](CCC(N)=O)C(=O)N[C@@H](C)C(=O)NCC(=O)N[C@@H](CCC(=O)O)C(=O)N[C@@H](CO)C(=O)O)[C@@H](C)CC)[C@@H](C)O)[C@@H](C)O)[C@@H](C)O` [Ac-Tβ4, Acetyl-thymosin β4], for which the “hemolytic activity, OD values compared to 0.1 % SDS” value in [1] was < 1.5%. Further, in series [2], the “tube formation under H2O2 (ROS scavenging)” value was “failed to mitigate ROS-induced damage”. Besides, the wound closure entry in [3] was “significantly enhanced wound closure”. The cytotoxicity entry in series [4] and in series [7] was “No cytotoxicity” throughout. Also, the viability in series [5] and in series [6] was > 90% throughout.

As to FDKS peptide, the IC50 of inhibition of SARS-CoV-2 M^pro, FRET-based enzymatic assay in [8] turned out to be 63.2 µM.

As to “Ac-Tβ4_31-43: peptide metabolite of Ac-Tβ4, amino acids 31-43 (KETIEQEKQAGES; Thymosin beta-4; UniProt P62328 32-44, looked up, fragment)”, in series [9], the “detected as metabolite of Ac-Tβ4: CPB” value is recorded as “D ^a”.

B1: Ac-Tβ_(1-14), acetyl-thymosin β4 (amino acids 1-14) (peptide)
peptide: Ac-SDKPDMAEIEKFDK
On to B1, for which, in series [10], the “IC50 of inhibition of SARS-CoV-2 M^pro, FRET-based enzymatic assay” value is 26.1 µM. In [11], the Kd was determined as 19.4 µM, the dH stood at 40.3 kcal/mol and the “stoichiometry N” value is 1.05.

B2: Ac-Tβ_(1-17), acetyl-thymosin β4 (amino acid 1-17) (peptide)
peptide: Ac-SDKPDMAEIEKFDKSKL
Take B2: the “IC50 of inhibition of SARS-CoV-2 M^pro, FRET-based enzymatic assay” value in series [10] came to 22.4 µM. Further, in series [11], the affinity, expressed as Kd, was 22 µM; the dH is -11.4 kcal/mol; the “stoichiometry N” value came out at 0.87.
